According to ChEMBL document CHEMBL3632514, “Radiolabelling and positron emission tomography of PT70, a time-dependent inhibitor of InhA, the Mycobacterium tuberculosis enoyl-ACP reductase” (Bioorg Med Chem Lett, 2015):

Legend:
[1] = Plasma protein binding in baboon after 10 mins; type: ADME, cell-free; conditions: papio anubis
[2] = test system: Mycobacterium tuberculosis; test: Binding affinity to Mycobacterium tuberculosis InhA:NAD+ complex expressed in Escherichia coli BL21(DE3)pLysS assessed as residence time
[3] = Octanol-phosphate buffer partition coefficient, log D of the compound at pH 7.4; type: physicochemical; conditions: octanol/water
How it was run: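 Partitioning between octanol and pH 7.4 phosphate buffer, with the carbon-11 radiolabel used to report drug concentration in each phase.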

[4] = test system: Mycobacterium tuberculosis; test: Binding affinity to Mycobacterium tuberculosis InhA assessed as residence time
[5] = Drug uptake in iv dosed baboon lung measured over 90 mins by PET image analysis; type: ADME, organism-based; conditions: papio anubis, in vivo, 1.5 h
How it was run: (§1)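 Dynamic PET scan of baboons over 90 min after i.v. [11C]-labelled radiotracer. Peripheral organ time-activity curves were derived from regions of interest drawn manually on the images.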

Spleen [6] = test: Drug uptake in mouse spleen measured at 20 mins; type: ADME, tissue-based; conditions: in vivo
How it was run: (§2)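 Healthy mice were injected with [11C]-labelled tracer. Tissue radioactivity was measured at 20, 40 and 60 min post-injection and expressed as % injected dose/gram. Values are mean ± SD of three animals.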

Blood [7] = test: Drug uptake in mouse blood measured at 40 mins; type: ADME, tissue-based; how it was run: as §2
Liver [8] = test: Drug uptake in mouse liver measured at 40 mins; type: ADME, tissue-based; conditions: in vivo; how it was run: as §2
Kidney [9] = test: Drug uptake in mouse kidney measured at 60 mins; type: ADME, tissue-based; conditions: in vivo, 1 h; how it was run: as §2
[10] = Drug uptake in iv dosed baboon kidney measured over 90 mins by PET image analysis; type: ADME, organism-based; conditions: papio anubis, in vivo, 1.5 h; how it was run: as §1
[11] = Drug uptake in iv dosed baboon spleen measured over 90 mins by PET image analysis; type: ADME, organism-based; conditions: papio anubis, in vivo, 1.5 h; how it was run: as §1
Blood [12] = test: Drug uptake in mouse blood measured at 20 mins; type: ADME, tissue-based; how it was run: as §2
[13] = Drug uptake in iv dosed baboon blood measured over 90 mins by PET image analysis; type: ADME, organism-based; conditions: papio anubis, in vivo, 1.5 h; how it was run: as §1
[14] = Drug uptake in iv dosed baboon gallbladder measured over 90 to 120 mins by PET image analysis; type: ADME, organism-based, Gall bladder; conditions: papio anubis, in vivo
Brain = test: Drug uptake in iv dosed baboon brain measured over 15 to 90 mins by PET image analysis; type: ADME, organism-based; conditions: papio anubis, in vivo
How it was run: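 Baboon PET after i.v. radiolabelled drug, with images acquired for 90 min. Dose-corrected coronal images were summed over 15–90 min. Time-activity curves came from manually drawn regions of interest.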

Spleen [15] = test: Drug uptake in mouse spleen measured at 40 mins; type: ADME, tissue-based; conditions: in vivo; how it was run: as §2
Lung [16] = test: Drug uptake in mouse lung measured at 20 mins; type: ADME, tissue-based; conditions: in vivo; how it was run: as §2
Kidney [17] = test: Drug uptake in mouse kidney measured at 20 mins; type: ADME, tissue-based; conditions: in vivo; how it was run: as §2
Liver [18] = test: Drug uptake in mouse liver measured at 60 mins; type: ADME, tissue-based; conditions: in vivo, 1 h; how it was run: as §2
[19] = Drug uptake in iv dosed baboon liver measured over 90 mins by PET image analysis; type: ADME, organism-based; conditions: papio anubis, in vivo, 1.5 h; how it was run: as §1
[20] = Drug uptake in iv dosed baboon heart measured over 90 mins by PET image analysis; type: ADME, organism-based; conditions: papio anubis, in vivo, 1.5 h; how it was run: as §1
Lung [21] = test: Drug uptake in mouse lung pretreated with unlabelled compound for 1 hr followed by radiolabeled compound treatment measured after 20 mins by PET image analysis; type: ADME, tissue-based; conditions: in vivo
How it was run: (§3)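 Mice received a 200 mg/kg predose of unlabelled compound 1 h before [11C]-tracer injection. Tissue radioactivity was read 20 min after the tracer and given as % injected dose/gram, mean ± SD of three animals.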

Kidney [22] = test: Drug uptake in mouse kidney measured at 40 mins; type: ADME, tissue-based; conditions: in vivo; how it was run: as §2
Spleen [23] = test: Drug uptake in mouse spleen measured at 60 mins; type: ADME, tissue-based; conditions: in vivo, 1 h; how it was run: as §2
Lung [24] = test: Drug uptake in mouse lung measured at 40 mins; type: ADME, tissue-based; conditions: in vivo; how it was run: as §2
Blood [25] = test: Drug uptake in mouse blood measured at 60 mins; type: ADME, tissue-based; conditions: 1 h; how it was run: as §2
Lung [26] = test: Drug uptake in mouse lung measured at 60 mins; type: ADME, tissue-based; conditions: in vivo, 1 h; how it was run: as §2
Spleen [27] = test: Drug uptake in mouse spleen pretreated with unlabelled compound for 1 hr followed by radiolabeled compound treatment measured after 20 mins by PET image analysis; type: ADME, tissue-based; conditions: in vivo; how it was run: as §3

CCCCCCc1ccc(Oc2ccccc2C)c(O)c1
PPB [1]: 99.76%
TIME [2]: 0.4 h
logD [3]: 3.65

NC(=O)C1=CN([C@@H]2O[C@H](COP(=O)(O)OP(=O)(O)OC[C@H]3O[C@@H](n4cnc5c(N)ncnc54)[C@H](O)[C@@H]3O)[C@@H](O)[C@H]2O)C=C[C@@H]1C(=O)c1ccncc1
TIME [4]: 1 h

CCCCCCc1ccc(Oc2ccccc2[11CH3])c(O)c1
Drug uptake [5]: Not Active
Drug uptake (Spleen [6]): 1.82 %ID/cc
Drug uptake (Blood [7]): 1.46 %ID/cc
Drug uptake (Liver [8]): 15.7 %ID/cc
Drug uptake (Kidney [9]): 0.31 %ID/cc
Drug uptake [10]: Active
Drug uptake [11]: Active
Drug uptake (Blood [12]): 1.7 %ID/cc
Drug uptake [13]: Not Active
Drug uptake [14]: Active
Drug uptake (Brain): Active
Drug uptake (Spleen [15]): 0.93 %ID/cc
Drug uptake (Lung [16]): 1.36 %ID/cc
Drug uptake (Kidney [17]): 2.21 %ID/cc
Drug uptake (Liver [18]): 14.09 %ID/cc
Drug uptake [19]: Active
Drug uptake [20]: Not Active
Drug uptake (Lung [21]): Active
Drug uptake (Kidney [22]): 1.45 %ID/cc
Drug uptake (Spleen [23]): 0.21 %ID/cc
Drug uptake (Lung [24]): 1.26 %ID/cc
Drug uptake (Blood [25]): 0.55 %ID/cc
Drug uptake (Lung [26]): 1.35 %ID/cc
Drug uptake (Spleen [27]): Active

CCCCCCc1ccc(Oc2ccccc2[11C]#N)c(O)c1
Drug uptake (Brain): Active
